Measured values reported in ChEMBL document CHEMBL3259666, “Discovery of a neuroprotective chemical, (S)-N-(3-(3,6-dibromo-9H-carbazol-9-yl)-2-fluoropropyl)-6-methoxypyridin-2-amine [(-)-P7C3-S243], with improved druglike properties” (J Med Chem, 2014).
Activity calls are given as the source filed them. The rule behind the calls is not given here.

Assays:
Mus musculus [1] = assay: Neuroprotective activity in substantia nigra of C57Bl/6 mouse neurogenesis model assessed as protection from MPTP-induced cell death in mature neurons at 5 mg/kg/day, ip bid administered for 21 days by immunohistochemical analysis relative to vehicle-treated control; type: functional, organism-based
How it was run: (§1)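 MPTP model in adult male C57Bl/6 mice, individually housed 1 week. MPTP free base 30 mg/kg/day IP for 5 days. From day 6 (24 h after the last MPTP dose), compound or vehicle given IP twice daily for 21 days. Mice were then perfused with 4% paraformaldehyde. SNc sectioned at 30 μm intervals and every fourth section stained for TH (DAB, hematoxylin counterstain). TH+ cells counted blinded; mean ± SEM, compared with vehicle + MPTP.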

Mus musculus [2] = assay: Neuroprotective activity in wild type C57BL/J6 mouse assessed as survival of newborn hippocampal neurons at 0.1 to 10 uM, icv administered for 7 days by BrdU staining-based microscopy relative to vehicle-treated control; type: functional, organism-based
How it was run: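 Adult (12-week) wild-type C57BL/J6 mice. Compound infused ICV into the left lateral ventricle by osmotic minipump at 0.5 μL/h for 7 days, with BrdU 50 mg/kg/day IP for 6 days. Perfused 24 h after the last BrdU dose. BrdU antigen unmasked (formamide/SSC at 65 °C, then 2 M HCl); anti-BrdU staining. BrdU+ cells in the contralateral dentate gyrus SGZ counted in every fifth 40 μm section and normalised to dentate gyrus volume.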

Translocator protein = Translocator protein (Homo sapiens, UniProt P30536); assay: Inhibition of TSPO (unknown origin)
Chain of Translocator protein (P30536 whole entry): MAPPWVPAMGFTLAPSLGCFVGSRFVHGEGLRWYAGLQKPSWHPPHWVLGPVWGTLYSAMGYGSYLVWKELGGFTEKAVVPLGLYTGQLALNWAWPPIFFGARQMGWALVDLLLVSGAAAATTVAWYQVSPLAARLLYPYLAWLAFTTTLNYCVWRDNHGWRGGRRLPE

Mus musculus [3] = assay: Neuroprotective activity in wild type C57BL/J6 mouse assessed as survival of newborn hippocampal neurons at 10 uM, icv administered for 7 days by BrdU staining-based immunohistochemical analysis relative to vehicle-treated control; type: functional, organism-based
How it was run: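 Adult (12 week old) C57BL/J6 mice, environmentally deprived; compound infused via osmotic minipump into left lateral ventricle at 0.5 μL/h for 7 days. BrdU IP 50 mg kg–1 day–1 for 6 days during infusion; perfusion 24 h after last BrdU. BrdU+ cells in SGZ/dentate gyrus of contralateral hemisphere counted in every fifth 40 μm section, normalized to dentate gyrus volume; mean ± SEM.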

Mus musculus [4] = assay: Toxicity in C57Bl/6 mouse assessed as effect on appearance up to 40 mg/kg/day, ip bid administered for 21 days; type: organism-based; set-up: route intraperitoneal; details: in vivo, 504 h
Mus musculus [5] = assay: Toxicity in C57Bl/6 mouse assessed as effect on behavior up to 40 mg/kg/day, ip bid administered for 21 days; type: organism-based; set-up: route intraperitoneal; details: in vivo, 504 h
Mus musculus [6] = assay: Neuroprotective activity in substantia nigra of C57Bl/6 mouse neurogenesis model assessed as protection from MPTP-induced cell death in mature neurons at 10 mg/kg/day, ip bid administered for 21 days by immunohistochemical analysis relative to vehicle-treated control; type: functional; details: route intraperitoneal; how it was run: as §1
Mus musculus [7] = assay: Toxicity in C57Bl/6 mouse assessed as effect on weight up to 40 mg/kg/day, ip bid administered for 21 days; type: organism-based; set-up: route intraperitoneal; details: in vivo, 504 h

SMILES | Activity (Mus musculus [1]) | Activity (Mus musculus [2]) | IC50 (Translocator protein) [nM] | Activity (Mus musculus [3]) | Activity (Mus musculus [4]) | Activity (Mus musculus [5]) | Activity (Mus musculus [6]) [%] | Activity (Mus musculus [7])
COc1cccc(NC[C@@H](F)Cn2c3ccc(Br)cc3c3cc(Br)ccc32)n1 | inactive | inactive | 680 | – | – | – | – | –
COc1cccc(NCC(O)Cn2c3ccc(Br)cc3c3cc(Br)ccc32)n1 (configuration not stated) | – | – | – | Active | – | – | – | –
COc1cccc(NCC(F)Cn2c3ccc(Br)cc3c3cc(Br)ccc32)c1 (configuration not stated) | Active | – | 2000 | Active | Non-toxic | Non-toxic | 75 | Non-toxic
NCC(O)Cn1c2ccc(Br)cc2c2cc(Br)ccc21 (configuration not stated) | – | – | – | Active | – | – | – | –
